Data reported in ChEMBL document CHEMBL1154352, “Toll-like receptor 7 selective synthetic oligoribonucleotide agonists: synthesis and structure-activity relationship studies” (J Med Chem, 2009).
The source made the active and inactive calls. The calls are words filed in the database; no cut-off is given here.

Legend:
PBMC [1] = experiment: Immunomodulatory activity in human PBMC assessed as induction of IL12 at 50 ug/ml after 24 hrs; type: functional, cell-based
Summary of the method: (§1)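 Human PBMCs plated at 5 × 10^6 cells/mL; compounds dissolved in PBS added at various concentrations, 37 °C for 24 h. Supernatant cytokines/chemokines quantified with human Luminex multiplex kit.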

PBMC [2] = experiment: Immunomodulatory activity in human PBMC assessed as induction of IP10 at 50 ug/ml after 24 hrs; type: functional, cell-based; summary of the method: as §1
Homo sapiens [3] = species on record: Homo sapiens; experiment: Immunostimulatory activity in human mDC assessed as induction of IL6 at 100 ug/ml after 24 hrs; type: functional
Summary of the method: (§2)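 Human mDCs isolated from PBMCs by CD19+ B-cell depletion then BDCA1 positive selection; plated at 1 × 10^6 cells/mL, compounds in PBS, 37 °C for 24 h; supernatant cytokines by human Luminex multiplex. Representative of four independent experiments.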

PBMC [4] = experiment: Immunomodulatory activity in human PBMC assessed as induction of MIP1beta at 50 ug/ml after 24 hrs; type: functional, cell-based; summary of the method: as §1
PBMC [5] = experiment: Immunomodulatory activity in human PBMC assessed as induction of MIP1alpha at 50 ug/ml after 24 hrs; type: functional, cell-based; summary of the method: as §1
Homo sapiens [6] = species on record: Homo sapiens; experiment: Immunostimulatory activity in human mDC assessed as induction of IL12 at 100 ug/ml after 24 hrs; type: functional; summary of the method: as §2
PBMC [7] = experiment: Immunomodulatory activity in human PBMC assessed as induction of IL1-beta at 50 ug/ml after 24 hrs; type: functional, cell-based; summary of the method: as §1
Homo sapiens [8] = species on record: Homo sapiens; experiment: Immunostimulatory activity in human mDC assessed as induction of IFNalpha at 100 ug/ml after 24 hrs; type: functional; summary of the method: as §2
[9] = molecular target: T1, Toll-like receptor 8 (Homo sapiens) (UniProt Q9NR97); experiment: Activation of human TLR8 expressed in HEK293XL assessed as fold induction of NF-kappaB activity at 50 ug/ml after 18 hrs by reporter gene assay relative to control
T1 sequence (whole entry): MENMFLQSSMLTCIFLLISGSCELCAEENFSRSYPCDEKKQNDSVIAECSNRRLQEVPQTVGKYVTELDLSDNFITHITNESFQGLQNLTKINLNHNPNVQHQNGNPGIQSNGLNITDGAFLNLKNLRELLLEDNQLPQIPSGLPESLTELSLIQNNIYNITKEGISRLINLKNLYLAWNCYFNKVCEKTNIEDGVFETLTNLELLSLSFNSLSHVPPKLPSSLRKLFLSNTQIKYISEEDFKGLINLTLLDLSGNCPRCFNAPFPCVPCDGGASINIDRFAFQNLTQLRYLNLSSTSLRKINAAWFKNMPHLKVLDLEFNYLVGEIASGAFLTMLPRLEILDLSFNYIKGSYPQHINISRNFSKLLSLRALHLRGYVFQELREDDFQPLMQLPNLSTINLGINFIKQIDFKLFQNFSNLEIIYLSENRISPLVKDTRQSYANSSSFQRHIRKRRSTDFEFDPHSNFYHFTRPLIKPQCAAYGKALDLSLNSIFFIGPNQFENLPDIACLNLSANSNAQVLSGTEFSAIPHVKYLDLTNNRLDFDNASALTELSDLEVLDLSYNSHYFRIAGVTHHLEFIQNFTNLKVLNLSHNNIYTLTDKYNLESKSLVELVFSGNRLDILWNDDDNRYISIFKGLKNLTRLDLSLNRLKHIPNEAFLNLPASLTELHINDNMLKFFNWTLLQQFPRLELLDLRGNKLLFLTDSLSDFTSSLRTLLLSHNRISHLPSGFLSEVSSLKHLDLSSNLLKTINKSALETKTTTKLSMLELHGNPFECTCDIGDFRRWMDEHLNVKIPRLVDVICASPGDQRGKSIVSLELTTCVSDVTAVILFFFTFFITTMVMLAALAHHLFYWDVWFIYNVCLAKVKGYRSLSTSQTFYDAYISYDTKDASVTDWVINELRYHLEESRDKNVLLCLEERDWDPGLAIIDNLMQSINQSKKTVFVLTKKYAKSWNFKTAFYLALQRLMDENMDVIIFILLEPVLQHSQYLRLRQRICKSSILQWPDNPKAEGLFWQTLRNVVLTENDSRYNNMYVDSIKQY
Summary of the method: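 HEK293 cells stably expressing human TLR7 or TLR8, transiently transfected with SEAP reporter plasmid; medium replaced, SIMRA compounds added, 18 h incubation. Supernatant SEAP measured by QuantiBlue; expressed as fold increase in NF-κB activity over PBS control. Tabulated data at 50 μg/mL, representative of three independent experiments.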

PBMC [10] = experiment: Immunomodulatory activity in human PBMC assessed as induction of MCP1 at 50 ug/ml after 24 hrs; type: functional, cell-based; summary of the method: as §1
Homo sapiens [11] = species on record: Homo sapiens; experiment: Immunostimulatory activity in human pDC assessed as induction of IL6 at 100 ug/ml after 24 hrs; type: functional
Summary of the method: (§3)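 Human pDCs plated at 1 × 10^6 cells/mL; compounds in PBS added, 37 °C for 24 h; supernatant cytokines/chemokines by human Luminex multiplex kit.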

[12] = molecular target: Toll-like receptor 3 (Homo sapiens) (UniProt O15455); experiment: Activation of human TLR3 expressed in HEK293 assessed as induction of NF-kappaB activity reporter gene assay; type: cell-based
Toll-like receptor 3 (Homo sapiens), sequence (O15455 whole entry): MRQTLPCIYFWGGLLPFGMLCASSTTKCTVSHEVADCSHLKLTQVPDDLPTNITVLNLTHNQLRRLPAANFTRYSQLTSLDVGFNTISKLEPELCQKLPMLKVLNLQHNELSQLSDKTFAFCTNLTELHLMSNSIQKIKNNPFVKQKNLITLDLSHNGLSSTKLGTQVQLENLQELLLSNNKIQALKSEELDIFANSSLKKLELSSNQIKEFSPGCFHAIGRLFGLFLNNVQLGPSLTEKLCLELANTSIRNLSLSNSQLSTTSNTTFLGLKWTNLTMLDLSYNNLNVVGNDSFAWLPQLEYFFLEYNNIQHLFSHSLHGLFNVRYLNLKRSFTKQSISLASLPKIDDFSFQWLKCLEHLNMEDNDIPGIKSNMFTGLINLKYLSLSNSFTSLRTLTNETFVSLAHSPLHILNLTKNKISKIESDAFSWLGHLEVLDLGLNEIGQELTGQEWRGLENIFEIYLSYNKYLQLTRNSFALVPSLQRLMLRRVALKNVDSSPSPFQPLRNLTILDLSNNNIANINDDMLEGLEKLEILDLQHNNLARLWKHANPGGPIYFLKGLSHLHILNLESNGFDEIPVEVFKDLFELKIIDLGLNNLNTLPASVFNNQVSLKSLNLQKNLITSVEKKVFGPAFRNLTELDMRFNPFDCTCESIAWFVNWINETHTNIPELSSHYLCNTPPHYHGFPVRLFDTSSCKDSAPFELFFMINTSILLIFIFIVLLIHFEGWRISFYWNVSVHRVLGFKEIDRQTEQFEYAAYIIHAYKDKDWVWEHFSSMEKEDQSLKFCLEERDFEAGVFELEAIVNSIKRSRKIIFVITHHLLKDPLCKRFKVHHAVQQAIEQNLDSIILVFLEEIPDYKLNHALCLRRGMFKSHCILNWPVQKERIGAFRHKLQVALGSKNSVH

Homo sapiens [13] = species on record: Homo sapiens; experiment: Immunostimulatory activity in human mDC assessed as induction of TNFalpha at 100 ug/ml after 24 hrs; type: functional; summary of the method: as §2
Homo sapiens [14] = species on record: Homo sapiens; experiment: Immunostimulatory activity in human mDC assessed as induction of IP10 at 100 ug/ml after 24 hrs; type: functional; summary of the method: as §2
PBMC [15] = experiment: Immunomodulatory activity in human PBMC assessed as induction of IL6 at 50 ug/ml after 24 hrs; type: functional, cell-based; summary of the method: as §1
Mus musculus = experiment: Immunomodulatory activity in C57BL/6 mouse assessed as induction of IL12 release at 25 mg/kg, sc after 2 hrs by ELISA; type: functional, organism-based; design: dose 25 mg/kg
Summary of the method: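 Female C57BL/6 wild-type mice, 5–8 weeks old, n=3; compounds given subcutaneously at 10 or 25 mg/kg. Retro-orbital blood at 2 h; serum cytokines by mouse Luminex multiplex or IL-12 ELISA.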

[16] = Metabolic stability in human serum assessed as full length product remaining after 10 mins by HPLC; type: ADME, cell-free; conditions: read-out: Stability
Summary of the method: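 About 0.5 A260 units compound in 1% human serum in PBS, 37 °C; aliquot taken at 10 min, analysed by anion-exchange HPLC for percent intact full-length product.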

Homo sapiens [17] = species on record: Homo sapiens; experiment: Immunostimulatory activity in human pDC assessed as induction of IP10 at 100 ug/ml after 24 hrs; type: functional; summary of the method: as §3
PBMC [18] = experiment: Immunomodulatory activity in human PBMC assessed as induction of IFNalpha at 50 ug/ml after 24 hrs; type: functional, cell-based; summary of the method: as §1
Homo sapiens [19] = species on record: Homo sapiens; experiment: Immunostimulatory activity in human pDC assessed as induction of IFNalpha at 100 ug/ml after 24 hrs; type: functional; summary of the method: as §3
PBMC [20] = experiment: Immunomodulatory activity in human PBMC assessed as induction of TNFalpha at 50 ug/ml after 24 hrs; type: functional, cell-based; summary of the method: as §1

For `Nc1ccn([C@@H]2O[C@H](COP(=O)(S)O[C@H]3[C@@H](O)[C@H](n4cnc5c(N)ncnc54)O[C@@H]3COP(=O)(S)O[C@H]3[C@@H](O)[C@H](n4ccc5c(=O)[nH]c(N)nc54)O[C@@H]3COP(=O)(S)O[C@H]3[C@@H](O)[C@H](n4ccc(=O)[nH]c4=O)O[C@@H]3COP(=O)(S)O[C@H]3[C@@H](O)[C@H](n4ccc5c(=O)[nH]c(N)nc54)O[C@@H]3COP(=O)(S)O[C@H]3[C@@H](O)[C@H](n4cnc5c(N)ncnc54)O[C@@H]3COP(=O)(S)O[C@H]3[C@@H](O)[C@H](n4cnc5c(N)ncnc54)O[C@@H]3CO)[C@@H](OP(=O)(S)OC[C@H]3O[C@@H](n4ccc5c(=O)[nH]c(N)nc54)[C@H](O)[C@@H]3OP(=O)(S)OC[C@H]3O[C@@H](n4cnc5c(N)ncnc54)[C@H](O)[C@@H]3OP(=O)(S)OC[C@H]3O[C@@H](n4ccc(=O)[nH]c4=O)[C@H](O)[C@@H]3OP(=O)(S)OC[C@H]3O[C@@H](n4ccc(=O)[nH]c4=O)[C@H](O)[C@@H]3OP(=O)(S)OCC(O)COP(=O)(S)O[C@H]3[C@@H](O)[C@H](n4ccc(=O)[nH]c4=O)O[C@@H]3COP(=O)(S)O[C@H]3[C@@H](O)[C@H](n4ccc(=O)[nH]c4=O)O[C@@H]3COP(=O)(S)O[C@H]3[C@@H](O)[C@H](n4cnc5c(N)ncnc54)O[C@@H]3COP(=O)(S)O[C@H]3[C@@H](O)[C@H](n4ccc5c(=O)[nH]c(N)nc54)O[C@@H]3COP(=O)(S)O[C@H]3[C@@H](O)[C@H](n4ccc(N)nc4=O)O[C@@H]3COP(=O)(S)O[C@H]3[C@@H](O)[C@H](n4cnc5c(N)ncnc54)O[C@@H]3COP(=O)(S)O[C@H]3[C@@H](O)[C@H](n4ccc5c(=O)[nH]c(N)nc54)O[C@@H]3COP(=O)(S)O[C@H]3[C@@H](O)[C@H](n4ccc(=O)[nH]c4=O)O[C@@H]3COP(=O)(S)O[C@H]3[C@@H](O)[C@H](n4ccc5c(=O)[nH]c(N)nc54)O[C@@H]3COP(=O)(S)O[C@H]3[C@@H](O)[C@H](n4cnc5c(N)ncnc54)O[C@@H]3COP(=O)(S)O[C@H]3[C@@H](O)[C@H](n4cnc5c(N)ncnc54)O[C@@H]3CO)[C@H]2O)c(=O)n1` (stereo partly specified), the Activity (PBMC [1]) was 174 pg/mL, the Activity (PBMC [2]) was 55 pg/mL and the Activity (Homo sapiens [3]) was “Active”. For the same molecule, the Activity (PBMC [4]) was 6680 pg/mL, the Activity (PBMC [5]) was 3090 pg/mL and the Activity (Homo sapiens [6]) was “Active”. For the same molecule, the Activity (PBMC [7]) was 123 pg/mL, the Activity (Homo sapiens [8]) was “Active” and the fold change (FC) [9] was 0.8. The Activity (PBMC [10]) was 46700 pg/mL, the Activity (Homo sapiens [11]) was “Active” and the Activity [12] was “inactive”. For the same molecule, the Activity (Homo sapiens [13]) was “Active”, the Activity (Homo sapiens [14]) was “Active” and the Activity (PBMC [15]) was 1900 pg/mL. The Activity (Mus musculus) was “Active”, the remaining at 10 min [16] was 90% and the Activity (Homo sapiens [17]) was “Active”. The Activity (PBMC [18]) was 121 pg/mL, the Activity (Homo sapiens [19]) was “Active” and the Activity (PBMC [20]) was 18 pg/mL.
